{"data": "Assay results of several laboratories", "effect on": "enzyme activity", "mode": "inhibitor", "HDAC8": "Histone deacetylase 8 (HDAC8, Homo sapiens, UniProt Q9BY41)", "HDAC1": "Histone deacetylase 1 (HDAC1, Homo sapiens, UniProt Q13547)", "PARP10": "Protein mono-ADP-ribosyltransferase PARP10 (PARP10, Homo sapiens, UniProt Q53GL7)", "Seed linoleate 13S-lipoxygenase-1": "Seed linoleate 13S-lipoxygenase-1 (Glycine max, UniProt P08170)"}
{"Compound": "COc1ccc(Nc2ncnc3c2ncn3Cc2ccc(C(=O)NO)cc2)cc1", "target": "HDAC8", "IC50 [nM]": 112}
{"Compound": "COc1ccc(N(Cc2csc(-c3ccccc3)n2)C(=O)CCCCCC(=O)NO)cc1", "target": "HDAC1", "IC50 [nM]": 1.1}
{"Compound": "c1ccc2c(-c3cnn4cc(-c5ccc(N6CCNCC6)cc5)cnc34)ccnc2c1", "target": "TGF-beta receptor type-2 (TGFBR2, Homo sapiens, UniProt P37173)", "IC50 [nM]": 89.7}
{"Compound": "O=C(NO)c1ccc(Cn2cnc3c(Nc4ccc(F)c(Cl)c4)ncnc32)cc1", "target": "HDAC8", "IC50 [nM]": 154}
{"Compound": "O=c1[nH]c2c(nnn2Cc2c(F)c(F)c(F)c(F)c2F)c2ccc(F)cc12", "target": "PARP10", "IC50 [nM]": "> 10000"}
{"Compound": "Cc1ccc(S(=O)(=O)[N](Nc2ccc([N+](=O)[O-])cc2[N+](=O)[O-])[Sn]([Cl])[Cl])cc1", "target": "Polyunsaturated fatty acid 5-lipoxygenase (ALOX5, Homo sapiens, UniProt P09917)", "IC50 [nM]": 1520}
{"Compound": "COc1cccc(Cn2nnc3c4ccccc4c(=O)[nH]c32)c1", "target": "PARP10", "IC50 [nM]": 219}
{"Compound": "C=C(C)[C@@H]1CC[C@]2(C)CC[C@]3(C)[C@H](CC[C@@H]4[C@@]5(C)CC[C@H](O)C(C)(C)[C@@H]5CC[C@]43C)[C@@H]12", "target": "Seed linoleate 13S-lipoxygenase-1", "IC50 [nM]": 110000}
{"Compound": "O=C(NO)c1ccc(Cn2cnc3c(Nc4cccc([N+](=O)[O-])c4)ncnc32)cc1", "target": "HDAC1", "assay": "fluorescence", "IC50 [nM]": 148}
{"Compound": "O=c1[nH]c2c(nnn2-c2ccc(Br)cc2)c2ccccc12", "target": "PARP10", "IC50 [nM]": "> 10000"}
{"Compound": "O=C(NO)c1ccc(Cn2cnc3c(Nc4ccc(Cl)cc4)ncnc32)cc1", "target": "HDAC1", "assay": "fluorescence", "IC50 [nM]": 166}
{"Compound": "COc1ccc(N(Cc2nc(-c3cccc(Cl)c3)cs2)C(=O)CCCCCC(=O)NO)cc1", "target": "HDAC1", "IC50 [nM]": 4.9}
{"Compound": "c1c(N2CCCC2)nc(N2CCCC2)nc1N1CCNCC1", "target": "Caspase-5 (CASP5, Homo sapiens, UniProt P51878)", "setting": "with preincubation", "IC50 [nM]": 138}
{"Compound": "CCCOc1ccc(N(Cc2nc(-c3ccccc3)cs2)C(=O)CCCCCC(=O)NO)cc1", "target": "HDAC1", "IC50 [nM]": 2.2}
{"Compound": "O=c1[nH]c2c(nnn2Cc2ccccc2C(F)(F)F)c2ccccc12", "target": "PARP10", "IC50 [nM]": "> 10000"}
{"Compound": "COc1ccc(N(Cc2nc(-c3ccccc3)cs2)C(=O)CCCCCC(=O)NO)cc1", "target": "HDAC1", "IC50 [nM]": 1.6}
{"Compound": "O=c1cc(-c2ccccc2)oc2cc(O)c(O)c(O)c12", "target": "Seed linoleate 13S-lipoxygenase-1", "IC50 [nM]": 6360}
{"Compound": "O=C(CCCCCC(=O)N(Cc1nc(-c2ccccc2)cs1)c1ccc(OCc2ccc(F)cc2)cc1)NO", "target": "HDAC1", "IC50 [nM]": 3.8}
{"Compound": "Clc1ccc(Nc2ccncc2)cc1Cl", "target": "Uracil-DNA glycosylase (UNG, Homo sapiens, UniProt P13051)", "IC50 [nM]": "> 99000"}
{"Compound": "COc1ccc(N(Cc2csc(-c3ccc(Br)cc3)n2)C(=O)CCCCCC(=O)NO)cc1", "target": "HDAC1", "IC50 [nM]": 1}
{"Compound": "CCCCCn1nnc2c3ccccc3c(=O)[nH]c21", "target": "PARP10", "IC50 [nM]": 182}
{"Compound": "COc1ccc(N(Cc2nc(-c3ccc(C)cc3)cs2)C(=O)CCCCCC(=O)NO)cc1", "target": "HDAC1", "IC50 [nM]": 2.6}
{"Compound": "Cc1ccc(Cn2nnc3c4ccccc4c(=O)[nH]c32)cc1", "target": "PARP10", "IC50 [nM]": 204}
{"Compound": "COc1ccc(N(Cc2nc(-c3ccc(Br)cc3)cs2)C(=O)CCCCCC(=O)NO)cc1", "target": "HDAC1", "IC50 [nM]": 3.6}
{"Compound": "Cc1ccc(Cn2nnc3c4ccc(C(F)(F)F)cc4c(=O)[nH]c32)cc1", "target": "PARP10", "IC50 [nM]": "> 10000"}
